In article PMC11905928 (Cell reports. Physical science, 2024):
pIC50: −log10 of the molar value. ≈ marks a conversion by molar mass, not a printed value. Where a name gives a salt, the structure may show the parent alone. Read-outs that look alike come from different tables or passages of the source.

Key:
Aβ1–42 aggregation = Aβ1–42 aggregation (Homo sapiens, UniProt P05067); test: Thioflavin T; format: biochemical; settings: for normalized fluorescent intensity with respect to positive control Aβ1–42+ThT: Aβ1–42 preincubated 24 h
Chain of Aβ1–42 aggregation (P05067 672-713): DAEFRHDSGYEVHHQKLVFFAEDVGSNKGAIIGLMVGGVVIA

C20 cells = test: MTT cell viability, compound by itself; format: cell-based, human
Procedure, shortened: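 MTT assay on human microglial C20 cells, run by dose and also by incubation time at 1 uM of test compound. At least three independent experiments, each with 10 technical replicates; error bars are SDs.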

[1] = biological target: Aβ19–20 (FF) dimerization (Homo sapiens, UniProt P05067); test: biochemical; settings: for pIC50: Hill equation, FJ, 200 mM KCl
[2] = tested on: human microglia cells (C20 cell line); test: MTT cell viability, protection against Aβ1–42 induced toxicity; format: cell-based; settings: 48 h; for viability: C20, Aβ1–42 500 nM; for viability at 0.5 µM: Homo sapiens, Microglia
Solubility = format: physicochemical
[3] = tested on: neuroblastoma SH-SY5Y cells; test: MTT cell viability, Aβ1–42 treated neuroblastoma cells; format: cell-based; settings: 10 μM Aβ1–42, Figure S32

For `COc1cccc2c1C(=O)c1c(O)c3c(c(O)c1C2=O)C[C@@](O)(C(C)=O)C[C@@H]3O[C@H]1C[C@H](N)[C@H](O)[C@H](C)O1` [Daunorubicin hydrochloride, reference compound], the “effect on Aβ1–42 aggregation (in words)” value (Aβ1–42 aggregation; after 24-h incubation, ThT 3.75 μM) was “inhibitory effects”, the “toxicity of the compound by itself (in words)” value (C20 cells; C20 cells) was “showed a toxicity effect by itself” and the pIC50 ([1]; IC50 on the FF-dimerization) was 5.46.
With `Cc1c2ccncc2c(C)c2c1[nH]c1ccccc12` [Ellipticine] the viability ([2]; compound 0.05 μM) was 65% ± 3%, the viability ([2]; compound 0.1 μM) was 64% ± 4% and the viability at 0.5 µM [2] was 61%. For the same compound, the “normalized fluorescent intensity with respect to positive control Aβ1–42+ThT” value (Aβ1–42 aggregation; 0.2 μM compound, ThT 3.75 μM) was 106%, the “normalized fluorescent intensity with respect to positive control Aβ1–42+ThT” value (Aβ1–42 aggregation; 0.5 μM compound, ThT 3.75 μM) was 112% and the “effect on Aβ1–42 aggregation (in words)” value (Aβ1–42 aggregation; concentration >1 μM) was “inhibition effect”. The “effect on Aβ1–42 aggregation (in words)” value (Aβ1–42 aggregation; low-concentration range ≤0.5 μM) was “stimulator”, the solubility (Solubility; aqueous buffer) was at most 200 µM and the solubility (Solubility; methanol-water (16:84 v/v), aqueous with cosolvent or surfactant or cyclodextrin) was 1200 µM (≈ 296 µg/mL). For the same compound, the “C20 cell viability at high concentrations (in words)” value (C20 cells; high-concentration range such as 5 μM, Figure S31) was “significantly influenced”, the “effect on cells treated with Aβ1–42 (in words)” value [3] was “protective effects” and the “effect on the FF-dimerization (in words)” value ([1]; single-molecule screening of NIH library) was “concentration-dependent promotion effect”.
In the case of `O=C(O[C@@H]1Cc2c(O)cc(O)cc2O[C@@H]1c1cc(O)c(O)c(O)c1)c1cc(O)c(O)c(O)c1` [Epigallocatechin gallate (EGCG), epigallocatechin gallate], the pIC50 ([1]; read-out: IC50 on the FF-dimerization) was 4.58.
With `C[C@H](Cc1ccc(O)c(O)c1)[C@@H](C)Cc1ccc(O)c(O)c1` [Nordihydroguaiaretic acid (NDGA), nordihydroguaiaretic acid] the pIC50 ([1]; IC50 on the FF-dimerization) was 3.97.
For `O=C(/C=C/c1ccc(O)c(O)c1)O[C@H](Cc1ccc(O)c(O)c1)C(=O)O` [Rosmarinic acid (RA), rosmarinic acid, reference compound], the viability ([2]; compound 1 μM) was 66% ± 2%, the viability ([2]; compound 5 μM) was 69% ± 2% and the viability at 0.5 µM [2] was 67%. For the same compound, the pIC50 ([1]; IC50 on the FF-dimerization) was 4.88.
In the case of `CN(C)[C@@H]1C(O)=C(C(N)=O)C(=O)[C@@]2(O)C(O)=C3C(=O)c4c(O)cccc4[C@@](C)(O)[C@H]3C[C@@H]12` [Tetracycline, tetracycline], the pIC50 ([1]; IC50 on the FF-dimerization) was 4.11.
For `COc1cc(/C=C/C(=O)CC(=O)/C=C/c2ccc(O)c(OC)c2)ccc1O` [curcumin], the “effect on the FF-dimerization (in words)” value [1] was “strong inhibition effect”.
